The source of these data is ChEMBL document CHEMBL2176905 (J Med Chem, 2012).

The target in assay [1] is T1, Neutrophil elastase (Homo sapiens, UniProt P08246).
T1 sequence (P08246 whole entry): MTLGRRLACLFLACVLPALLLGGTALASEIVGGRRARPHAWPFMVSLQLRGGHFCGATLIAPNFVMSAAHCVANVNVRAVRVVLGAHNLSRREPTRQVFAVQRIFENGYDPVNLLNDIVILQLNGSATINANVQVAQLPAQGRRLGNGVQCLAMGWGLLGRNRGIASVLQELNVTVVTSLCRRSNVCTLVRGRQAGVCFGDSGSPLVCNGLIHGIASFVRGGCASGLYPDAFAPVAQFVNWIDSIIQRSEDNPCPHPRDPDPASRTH
Briefly: Inhibition of human neutrophil elastase.

The target in assay [2] is T2, Prothrombin (Homo sapiens, UniProt P00734). Briefly: Inhibition of thrombin assessed as hydrolysis of H-D-Pro-L-Phe-L-Arg-p-nitroanilide incubated for 2 hrs measured for 20 mins by microplate reader analysis. Summed up: (§1)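 Counter-screen in 0.1 M HEPES with 0.5 M NaCl, pH 7.25, 96-well format, duplicates. Chymotrypsin, trypsin and porcine pancreatic elastase were commercial; thrombin and plasminogen were purified in-house. Chromogenic substrate hydrolysis followed kinetically at 405 nm on a plate reader. Test compounds up to 100 μM maximum; AEBSF run as irreversible positive control with IC50 determined.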

The target in assay [3] is T3, Plasminogen (Homo sapiens, UniProt P00747). Description: Inhibition of plasmin assessed as hydrolysis of H-D-Val-L-Leu-L-Lys-p-nitroanilide incubated for 2 hrs measured for 20 mins by microplate reader analysis. Summed up: (§2)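 Selectivity panel run in duplicate in 0.1 M HEPES with 0.5 M NaCl, pH 7.25. p-Nitroanilide release was followed kinetically at 405 nm, with inhibitor tested up to 100 μM maximum. Plasmin came from plasminogen purified in-house; porcine pancreatic elastase was commercial. IC50 values were determined.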
T3 sequence (P00747 97-580 limits assumed): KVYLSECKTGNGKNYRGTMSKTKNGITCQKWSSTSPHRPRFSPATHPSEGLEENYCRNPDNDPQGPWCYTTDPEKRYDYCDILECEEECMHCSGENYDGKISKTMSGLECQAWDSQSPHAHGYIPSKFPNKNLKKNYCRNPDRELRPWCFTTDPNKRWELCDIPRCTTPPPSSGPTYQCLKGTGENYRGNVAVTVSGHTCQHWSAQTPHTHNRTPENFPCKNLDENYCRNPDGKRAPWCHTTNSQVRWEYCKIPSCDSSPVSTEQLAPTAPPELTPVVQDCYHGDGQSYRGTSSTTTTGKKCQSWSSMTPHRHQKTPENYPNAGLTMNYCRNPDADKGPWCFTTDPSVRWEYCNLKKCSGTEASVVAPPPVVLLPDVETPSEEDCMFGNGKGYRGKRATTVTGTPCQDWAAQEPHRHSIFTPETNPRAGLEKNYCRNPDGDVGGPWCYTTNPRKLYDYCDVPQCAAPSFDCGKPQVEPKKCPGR
T3 sequence (P00747 581-810 limits assumed): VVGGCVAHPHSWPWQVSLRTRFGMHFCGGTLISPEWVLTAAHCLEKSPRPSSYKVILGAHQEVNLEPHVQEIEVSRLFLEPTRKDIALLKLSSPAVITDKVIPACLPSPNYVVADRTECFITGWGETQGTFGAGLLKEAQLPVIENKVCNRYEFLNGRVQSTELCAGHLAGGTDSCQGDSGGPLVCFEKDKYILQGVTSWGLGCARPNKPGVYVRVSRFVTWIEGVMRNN

The target in another assay is T4, Cathepsin G (Homo sapiens, UniProt P08311).
T4 sequence (P08311 whole entry): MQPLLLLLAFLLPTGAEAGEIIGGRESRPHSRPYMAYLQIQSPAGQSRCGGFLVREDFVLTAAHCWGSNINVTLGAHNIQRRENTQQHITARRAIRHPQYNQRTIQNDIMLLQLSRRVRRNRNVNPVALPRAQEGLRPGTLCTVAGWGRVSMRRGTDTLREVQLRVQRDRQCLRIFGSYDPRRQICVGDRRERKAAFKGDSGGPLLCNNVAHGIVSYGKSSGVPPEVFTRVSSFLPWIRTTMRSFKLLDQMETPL
Briefly: Inhibition of cathepsin G assessed as hydrolysis of N-succinyl-Ala-Ala-Pro-Phe-p-nitroanilide incubated for 2 hrs measured for 20 mins by microplate reader analysis.

Another assay concerns the target Pancreatic elastase (Sus scrofa, UniProt P08419+P00772). Briefly: Inhibition of porcine pancreatic elastase assessed as hydrolysis of N-succinyl-Ala-Ala-Ala-p-nitroanilide incubated for 2 hrs measured for 20 mins by microplate reader analysis. Type of assay: protein assay. In a few lines: as §2
Assay [4] can be described thus: Inhibition of chymotrypsin assessed as hydrolysis of N-succinyl-Ala-Ala-Pro-Phe-p-nitroanilide incubated for 2 hrs measured for 20 mins by microplate reader analysis. In a few lines: as §1
The nature of assay [5]: Inhibition of trypsin assessed as hydrolysis of H-D-Pro-L-Phe-L-Arg-p-nitroanilide incubated for 2 hrs measured for 20 mins by microplate reader analysis. Summed up: as §1
The target of assay [6] is T1, Neutrophil elastase. Description: Inhibition of human neutrophil elastase assessed as hydrolysis of N-succinyl-Ala-Ala-Pro-Val-p-nitroanilide incubated for 2 hrs measured for 20 mins by microplate reader analysis. Summed up: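 HNE (stock 2.8 μM in pH 5.5 acetate/0.5 M NaCl; final 30 nM) preincubated 2 h at 25 °C with inhibitor (final 0.5−50 μM, 7 concentrations) in 0.1 M HEPES, 0.5 M NaCl, pH 7.25, 5.5% DMSO. Suc-Ala-Ala-Pro-Val-pNA added (final 0.35 mM). Hydrolysis rate read kinetically at 405 nm, 25 °C, 20 min. Duplicates; IC50 derived.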

The nature of assay [7]: Inhibition of HIV protease. On the set-up: species or system Human immunodeficiency virus.
Assay [8] deals with T3, Plasminogen. Description: Inhibition of plasmin assessed as hydrolysis of H-D-Val-L-Leu-L-Lys-p-nitroanilide at 100 uM incubated for 2 hrs measured for 20 mins by microplate reader analysis. Summed up: as §1
In assay [9] the target is T1, Neutrophil elastase. Description: Noncompetitive inhibition of human neutrophil elastase assessed as hydrolysis of N-succinyl-Ala-Ala-Pro-Val-p-nitroanilide incubated for 2 hrs measured for 20 mins by Dixon and Cornish-Bowden analysis. In a few lines: (§3)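 Mechanism study: HNE (final 30 nM) preincubated 2 h at 25 °C with inhibitor (final 5−20 μM, 3 concentrations) in 0.1 M HEPES, 0.5 M NaCl, pH 7.25, 5.5% DMSO. Suc-Ala-Ala-Pro-Val-pNA added at two final levels, 0.0875 or 0.35 mM. Rate followed at 405 nm, 25 °C, 20 min. Duplicates; Dixon and Cornish-Bowden plots.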

The target of assay [10] is Pancreatic elastase (Sus scrofa) (UniProt P08419+P00772). Briefly: Inhibition of porcine pancreatic elastase assessed as hydrolysis of N-succinyl-Ala-Ala-Ala-p-nitroanilide at 100 uM incubated for 2 hrs measured for 20 mins by microplate reader analysis. Format: protein assay. Summed up: as §1
Assay [11] deals with T2, Prothrombin. Briefly: Inhibition of thrombin assessed as hydrolysis of H-D-Pro-L-Phe-L-Arg-p-nitroanilide at 100 uM incubated for 2 hrs measured for 20 mins by microplate reader analysis. Summed up:
as §1

Assay [12] deals with T1, Neutrophil elastase. Briefly: Uncompetitive inhibition of human neutrophil elastase assessed as hydrolysis of N-succinyl-Ala-Ala-Pro-Val-p-nitroanilide incubated for 2 hrs measured for 20 mins by Dixon and Cornish-Bowden analysis. In a few lines:
as §3

Assay [13] is described as follows: Inhibition of trypsin assessed as hydrolysis of H-D-Pro-L-Phe-L-Arg-p-nitroanilide at 100 uM incubated for 2 hrs measured for 20 mins by microplate reader analysis. Summed up:
as §1

Assay [14] in a line: Inhibition of chymotrypsin assessed as hydrolysis of N-succinyl-Ala-Ala-Pro-Phe-p-nitroanilide at 100 uM incubated for 2 hrs measured for 20 mins by microplate reader analysis. In a few lines: as §1
The target of assay [15] is T5, Cathepsin G (Homo sapiens) (UniProt P08311).
T5 sequence (whole entry): T4 sequence (P08311 whole entry)
Description: Inhibition of cathepsin G assessed as hydrolysis of N-succinyl-Ala-Ala-Pro-Phe-p-nitroanilide at 100 uM incubated for 2 hrs measured for 20 mins by microplate reader analysis.

The structures appear in SMILES notation. Where a name gives a salt, the structure may show the parent alone. Calls of active or inactive are those of the source. The rule behind the calls is not given here. Residues, ends and D or L forms follow the SMILES beside them. *: point of attachment. PhAc = O=C(Cc1ccccc1)*; Tfa = O=C(C(F)(F)F)*; NHBu = CCCCN* Bounds are passed on as bounds.

One may read the IC50 as the concentration that gives 50% inhibition. On to `CCCCNC(=O)CC[Si](O)(O)[C@H](CC(C)C)NC(=O)[C@@H](NC(=O)Cc1ccc2ccccc2c1)[C@@H](C)CC`, for which the IC50 at Neutrophil elastase [1] came to 0.3 µM.

As to `Cl.NCCc1ccc(S(=O)(=O)F)cc1` [4-AMINOETHYLBENZENESULFONYL FLUORIDE HYDROCHLORIDE], the IC50 at Prothrombin [2] came to 62 µM; at Plasminogen [3], 240 µM; at Cathepsin G, 250 µM; at Pancreatic elastase, 160 µM; in assay [4], 12 µM; in [5] it was 10 µM.

On to `CCCCNC(=O)CC[Si](O)(O)[C@H](CC(C)C)NC(=O)[C@@H](NC(C)=O)[C@@H](C)CC`, for which the IC50 on Neutrophil elastase [6] is over 200 µM.

The term Ki denotes the equilibrium dissociation constant of an inhibitor or competing ligand from its target. As for `O=C(N[C@H]1c2ccccc2C[C@H]1O)[C@H](Cc1ccccc1)C[Si](O)(O)C[C@@H](Cc1ccccc1)C(=O)N[C@H]1c2ccccc2C[C@H]1O`, in assay [7], the Ki amounted to 0.0027 µM.

For `CCCCNC(=O)CC[Si](c1ccccc1)(c1ccccc1)[C@H](CC(C)C)NC(=O)[C@@H](NC(=O)Cc1ccc2ccccc2c1)[C@@H](C)CC`, the inhibition result (on Plasminogen [8]; in [10]) was “inactive” in each case. Besides, the 50% inhibitory concentration (IC50) on Prothrombin [2] was determined as 92 µM; in [4] it was 110 µM; in assay [5], 58 µM; on Neutrophil elastase [6], 14 µM. Besides, at Neutrophil elastase [9], the Ki amounted to 13 µM.

As for `CCCCNC(=O)CNC(=O)[C@H](CC(C)C)NC(=O)[C@@H](NC(=O)C(F)(F)F)[C@@H](C)CC` (Tfa-Ile-Leu-Gly-NHBu), the IC50 at Neutrophil elastase [6] is over 200 µM.

`CCCCNC(=O)CC[Si](O)(O)[C@H](CC(C)C)NC(=O)[C@@H](NC(=O)Cc1ccccc1)[C@@H](C)CC`: the inhibition entry (on Prothrombin [11]; on Plasminogen [8]; in assay [13]; in assay [14]; in assay [10]; in assay [15]) was “inactive” throughout. For the same compound, the Ki on Neutrophil elastase [12] stood at 5 µM. The IC50 at Neutrophil elastase [6] stood at 38 µM.

As to `CCCCNC(=O)CNC(=O)[C@H](CC(C)C)NC(=O)[C@@H](NC(C)=O)[C@@H](C)CC` (Ac-Ile-Leu-Gly-NHBu), on Neutrophil elastase [6], the half-maximal inhibitory concentration (IC50) was over 200 µM.

In the case of `CCCCNC(=O)CC[Si](O)(O)[C@H](CC(C)C)NC(=O)[C@@H](NC(=O)c1ccc2ccccc2c1)[C@@H](C)CC`, the inhibition entry (on Prothrombin [11]; at Plasminogen [8]; in assay [13]; in [14]; in [10]; in assay [15]) was “inactive” in each case. In addition, at Neutrophil elastase [12], the Ki is 4 µM. In addition, the IC50 on Neutrophil elastase [6] turned out to be 16 µM.

Regarding `CCCCNC(=O)CC[Si](O)(O)[C@@H](CC(C)C)NC(=O)[C@@H](NC(=O)Cc1ccc2ccccc2c1)[C@@H](C)CC`, the inhibition entry (at Prothrombin [11]; at Plasminogen [8]; in [13]; in assay [14]; in [10]; in assay [15]) was “inactive” throughout. Further, the values for the IC50 against Neutrophil elastase [1] and on Neutrophil elastase [6] were 0.3 µM and 18 µM, respectively. The Ki at Neutrophil elastase [12] is 3.5 µM.

As to `CCCCNC(=O)CNC(=O)[C@H](CC(C)C)NC(=O)[C@@H](NC(=O)Cc1ccccc1)[C@@H](C)CC` (PhAc-Ile-Leu-Gly-NHBu), at Neutrophil elastase [6], the concentration for half-maximal inhibition (IC50) turned out to be 51 µM.

Regarding `CCCCNC(=O)CNC(=O)[C@H](CC(C)C)NC(=O)[C@@H](NC(=O)Cc1ccc2ccccc2c1)[C@@H](C)CC`, the IC50 at Prothrombin [2] amounted to 100 µM; on Plasminogen [3], 99 µM; on Pancreatic elastase, 55 µM; in [4], 150 µM; in assay [5], 89 µM; at Neutrophil elastase [6], 14 µM. Further, the Ki on Neutrophil elastase [9] was determined as 18 µM. Also, the inhibition result in assay [15] was “inactive”.

In the case of `CC[C@H](C)[C@H](NC(=O)Cc1ccc2ccccc2c1)C(=O)N[C@@H](CC(C)C)[Si](C)(O)O`, the IC50 at Neutrophil elastase [6] was 39 µM.

With `CCCCNC(=O)CC[Si](O)(O)[C@H](CC(C)C)NC(=O)[C@@H](NC(=O)C(F)(F)F)[C@@H](C)CC`, the half-inhibitory concentration (IC50) on Neutrophil elastase [6] was 46 µM.
